The target in test [1] is Glutamate NMDA receptor; GRIN1/GRIN2B (Homo sapiens, UniProt Q05586+Q13224). In words: Antagonist activity at recombinant NR1/NR2B receptor expressed in Xenopus laevis oocytes. It is filed as functional, cell-based, Oocyte. In outline: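 Xenopus oocytes injected with NR1 plus NR2B cRNAs at 1:5 (0.1–4 ng NR1 plus 0.5–20 ng NR2). Two-electrode voltage clamp at −70 mV. Receptors activated by superfused glycine and glutamate (10 µM). IC50 from concentration–inhibition curves using five or six concentrations. Means ± SEM of four oocytes.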
Sequence of Glutamate NMDA receptor; GRIN1/GRIN2B (Q13224 whole entry, other chains not shown, the tested form may be a part): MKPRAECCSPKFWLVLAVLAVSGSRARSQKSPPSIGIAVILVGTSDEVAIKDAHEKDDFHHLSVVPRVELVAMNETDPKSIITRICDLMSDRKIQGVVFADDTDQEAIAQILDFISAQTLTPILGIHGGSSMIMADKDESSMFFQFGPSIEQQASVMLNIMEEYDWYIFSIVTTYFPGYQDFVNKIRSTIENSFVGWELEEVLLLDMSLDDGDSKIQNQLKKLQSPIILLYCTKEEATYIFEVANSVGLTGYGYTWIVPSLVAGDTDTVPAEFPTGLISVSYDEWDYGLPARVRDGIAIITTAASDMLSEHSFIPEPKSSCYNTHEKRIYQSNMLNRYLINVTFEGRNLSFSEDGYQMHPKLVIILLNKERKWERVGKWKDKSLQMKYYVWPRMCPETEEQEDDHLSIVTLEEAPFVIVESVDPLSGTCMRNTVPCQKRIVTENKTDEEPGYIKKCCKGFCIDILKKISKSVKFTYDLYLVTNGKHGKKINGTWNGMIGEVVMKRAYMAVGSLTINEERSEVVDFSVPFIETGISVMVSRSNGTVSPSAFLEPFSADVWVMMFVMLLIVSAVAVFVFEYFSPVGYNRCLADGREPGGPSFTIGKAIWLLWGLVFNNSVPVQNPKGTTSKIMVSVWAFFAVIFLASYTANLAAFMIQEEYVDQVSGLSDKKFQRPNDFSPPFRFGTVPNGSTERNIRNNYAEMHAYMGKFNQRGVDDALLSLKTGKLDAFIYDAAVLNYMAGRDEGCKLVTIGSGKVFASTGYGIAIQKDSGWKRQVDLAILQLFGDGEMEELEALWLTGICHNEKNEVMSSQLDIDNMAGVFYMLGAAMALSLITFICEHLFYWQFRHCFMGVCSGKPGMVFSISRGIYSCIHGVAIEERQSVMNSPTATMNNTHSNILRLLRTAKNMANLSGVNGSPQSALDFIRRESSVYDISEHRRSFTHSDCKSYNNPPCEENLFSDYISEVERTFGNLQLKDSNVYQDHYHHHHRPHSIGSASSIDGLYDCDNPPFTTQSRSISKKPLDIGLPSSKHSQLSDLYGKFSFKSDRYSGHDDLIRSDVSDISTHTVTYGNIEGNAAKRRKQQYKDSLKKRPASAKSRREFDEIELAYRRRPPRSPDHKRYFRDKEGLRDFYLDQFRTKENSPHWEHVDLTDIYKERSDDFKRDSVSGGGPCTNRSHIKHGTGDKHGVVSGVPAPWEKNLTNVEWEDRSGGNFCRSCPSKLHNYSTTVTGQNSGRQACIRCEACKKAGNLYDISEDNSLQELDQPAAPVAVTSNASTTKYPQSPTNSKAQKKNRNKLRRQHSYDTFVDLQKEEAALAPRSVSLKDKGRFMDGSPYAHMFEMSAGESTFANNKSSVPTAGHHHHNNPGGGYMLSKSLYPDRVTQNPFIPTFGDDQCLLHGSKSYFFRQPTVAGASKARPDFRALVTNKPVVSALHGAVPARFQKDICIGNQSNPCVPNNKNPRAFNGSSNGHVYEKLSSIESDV

The target in test [2] is Glutamate NMDA receptor; GRIN1/GRIN2A (Homo sapiens, UniProt Q05586+Q12879). In words: Antagonist activity at recombinant NR1/NR2A receptor expressed in Xenopus laevis oocytes. The class given is functional, cell-based, Oocyte. The method in brief: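 Two-electrode voltage clamp of oocytes injected with NR1 plus NR2A cRNA at 1:5 (0.1–4 ng NR1 plus 0.5–20 ng NR2), held at -70 mV. Receptors activated by superfused glycine and glutamate (10 µM). IC50 from concentration–inhibition curves over five or six concentrations; means ± SEM of four oocytes.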
Sequence of Glutamate NMDA receptor; GRIN1/GRIN2A (Q12879 whole entry, other chains not shown, the tested form may be a part): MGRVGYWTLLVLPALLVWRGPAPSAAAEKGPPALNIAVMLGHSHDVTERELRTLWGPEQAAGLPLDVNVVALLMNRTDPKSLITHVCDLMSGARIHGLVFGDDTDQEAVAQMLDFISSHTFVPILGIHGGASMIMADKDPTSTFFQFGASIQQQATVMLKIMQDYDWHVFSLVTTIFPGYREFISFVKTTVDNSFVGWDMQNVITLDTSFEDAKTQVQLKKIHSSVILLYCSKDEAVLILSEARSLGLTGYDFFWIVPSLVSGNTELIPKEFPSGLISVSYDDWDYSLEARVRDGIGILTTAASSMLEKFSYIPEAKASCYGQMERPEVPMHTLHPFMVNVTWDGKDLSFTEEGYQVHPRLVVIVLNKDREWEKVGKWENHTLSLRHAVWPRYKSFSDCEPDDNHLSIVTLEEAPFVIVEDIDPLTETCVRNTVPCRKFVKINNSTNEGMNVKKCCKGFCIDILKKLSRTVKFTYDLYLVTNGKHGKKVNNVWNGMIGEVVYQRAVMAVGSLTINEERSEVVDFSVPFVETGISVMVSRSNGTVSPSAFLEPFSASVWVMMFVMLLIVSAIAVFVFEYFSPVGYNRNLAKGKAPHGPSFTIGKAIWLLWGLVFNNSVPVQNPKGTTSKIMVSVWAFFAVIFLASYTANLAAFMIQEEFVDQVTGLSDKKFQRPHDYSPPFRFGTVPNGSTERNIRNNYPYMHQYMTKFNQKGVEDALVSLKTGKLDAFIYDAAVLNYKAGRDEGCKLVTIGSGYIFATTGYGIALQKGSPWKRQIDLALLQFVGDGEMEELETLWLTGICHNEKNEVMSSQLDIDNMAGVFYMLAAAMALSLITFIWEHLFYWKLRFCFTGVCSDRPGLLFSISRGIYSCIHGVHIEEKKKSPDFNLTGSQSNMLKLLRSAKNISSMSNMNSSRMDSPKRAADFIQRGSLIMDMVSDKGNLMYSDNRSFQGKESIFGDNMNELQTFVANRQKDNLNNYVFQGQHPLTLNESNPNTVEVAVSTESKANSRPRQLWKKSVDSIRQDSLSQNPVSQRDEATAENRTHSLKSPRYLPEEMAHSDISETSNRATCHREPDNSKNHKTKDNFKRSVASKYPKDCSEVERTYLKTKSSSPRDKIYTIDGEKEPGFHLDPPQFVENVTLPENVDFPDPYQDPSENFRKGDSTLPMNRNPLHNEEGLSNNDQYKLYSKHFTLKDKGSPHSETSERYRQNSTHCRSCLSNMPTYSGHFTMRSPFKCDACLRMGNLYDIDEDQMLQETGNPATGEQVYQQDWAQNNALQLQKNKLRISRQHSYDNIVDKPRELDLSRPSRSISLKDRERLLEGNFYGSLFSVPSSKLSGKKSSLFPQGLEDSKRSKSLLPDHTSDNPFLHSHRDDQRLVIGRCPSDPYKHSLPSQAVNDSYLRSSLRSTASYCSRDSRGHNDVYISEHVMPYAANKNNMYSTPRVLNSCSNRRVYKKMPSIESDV

The next test relates to FM3A. Nature of the test: Cytotoxicity in mouse FM3A cells after 48 hrs. It is filed as functional, cell-based. In outline: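 FM3A cells (1 × 10⁴) cultured in ES medium with or without various compound concentrations at 37 °C for 48 h. Cells counted with 0.05% Trypan blue. IC50 as mean ± SD of triplicate determinations.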

pIC50: −log10 of the molar value.

In the case of `NCCCCNCCCNCCCCNC(=O)N1c2ccccc2Sc2ccccc21`, the figures for the pIC50 (in test [1]; in test [2]; in the test with FM3A) were 6.97, 7.11 and 4.49, respectively.

Take `NCCCCNCCCCNCCCCNC(=O)N1c2ccccc2CCc2ccccc21`: the values for the pIC50 (in test [1]; with FM3A) were 6.85 and 3.88, respectively.

As for `CC12CC3CC(C)(C1)CC(N)(C3)C2` [MEMANTINE], the pIC50 in the test with FM3A is 3.83.

With `NCCCNCCCCNCCCNC(=O)N1c2ccccc2Sc2ccccc21`, the pIC50 in test [1] was 6.46; in test [2] it was 6.67; with FM3A, 4.24.

As to `NCCCNCCCCNCCCNC(=O)N1c2ccccc2C=Cc2ccccc21`, the pIC50 in test [1] is 6.70; in test [2], 6.69; in the test on FM3A, 4.01.

With `NCCCCNCCCNCCCCNC(=O)N1c2ccccc2C=Cc2ccccc21`, the pIC50 in test [1] was 6.47; in test [2], 6.70; in the test on FM3A it was 3.94.

As for `NCCCCNCCCCNCCCCNC(=O)N1c2ccccc2Sc2ccccc21`, the pIC50 in test [1] is 6.97; in test [2] it was 6.90; with FM3A, 4.39.

As for `NCCCCNCCCNCCCCNC(=O)N1c2ccccc2CCc2ccccc21`, the negative-log IC50 (pIC50) in test [1] is 6.57; in test [2], 6.93; in the test with FM3A, 3.77.

For the compound `NCCCCNCCCNCCCCNC(=O)n1c2ccccc2c2ccccc21`, the pIC50 was 6.72 in test [1], 6.68 in test [2] and 4.37 in the test with FM3A.

Regarding `NCCCNCCCCNCCCNC(=O)c1ccc2c(c1)C(=O)c1ccccc1C2=O`, the pIC50 in test [1] is 6.31; in test [2], 6.41; in the test on FM3A it was 4.83.

Consider `NCCCNCCCCNCCCNC(=O)n1c2ccccc2c2ccccc21`, for which the pIC50 in test [1] is 7.08; in test [2], 6.84; in the test with FM3A, 4.50.

Turning to `NCCCCNCCCCNCCCCNC(=O)N1c2ccccc2C=Cc2ccccc21`, the pIC50 in test [1] is 6.53; in the test on FM3A, 3.88.

Take `NCCCCNCCCCNCCCCNC(=O)n1c2ccccc2c2ccccc21`: the pIC50 is 6.78 in test [1], 6.95 in test [2] and 4.07 with FM3A.

As to `NCCCNCCCCNCCCNC(=O)N1c2ccccc2CCc2ccccc21`, the results for the pIC50 (in test [1]; in test [2]; in the test with FM3A) were 6.35, 6.02 and 3.99, respectively.
